Screening results: PubChem BioAssay, Broad Institute
An excerpt weighted towards active compounds, which were near 3.3% of everything screened.
FGF22 binding – FGF22 (human) thermal shift binding | Q9HCT0 | recombinant FGF22 thermal shift, SYPRO orange fluorescence; percent of sucrose octasulfate shift, DMSO zero | activity (Tm shift, normalised), % at 9.99 µM | 1.5% of 340,000 active;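 active = mean Tm shift, scaled 0 neutral to 100 positive control, at about 1.3% or above, every replicate too, limit read from the data; inconclusive = no clear call, values can overlap the other calls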
PglD DTNB – PglD (C. jejuni) enzyme inhibition; 0.098% of 360,000 active; inhibition, % at 12.5 µM; purified PglD enzyme, DTNB colorimetric CoA detection; in the data active = inhibition above about 16%, passing the limit was not always enough; inconclusive = no clear call, values can overlap the other calls
Statin myotox sup – suppression of simvastatin myotoxicity; C2C12 myotubes + simvastatin, ATP luminescence, 48 h; scaled: DMSO 0, geranylgeraniol control 100; rescue of ATP level, % at 7.49 µM; 0.78% of 330,000 active;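 active = mean ATP rescue above about 67%, or every replicate alone reaching that limit, limit read from the data, passing the limit was not always enough; inconclusive = no clear call, values can overlap the other calls; inactive = mean under the limit and some replicate under it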;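 note: myotubes were challenged with 10 µM simvastatin during compound exposure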
DENV2 CPE – protects cells from dengue virus 2 cytopathic effect; DENV2-infected cells, cytopathic effect rescue, plate reader; CPE inhibition, % at 9.99 µM; 1.7% of 350,000 active; in the data active = CPE inhibition above about 20%, passing the limit was not always enough; inconclusive = no clear call, values can overlap the other calls; tested in BHK-21 cells
XiGFP reactiv – reactivates the inactive X chromosome in mouse fibroblasts; XiGFP mouse fibroblasts, % GFP-positive cells imaging, 3 d; cells co-treated with 5-aza-dC sensitizer; scaled so ellipticine positive control = 100%; activation, % at 7.58 µM; 0.055% of 360,000 active;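 active = mean normalized replicate activation at least 10% and every replicate at or above 10%; inconclusive = only one of the two criteria met; inactive = mean below 10% and not all replicates reach 10%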
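Assay system – SV40-immortalized XiGFP fibroblast cells, line 68-5-11 · Buffer or medium – DMEM supplemented with 5-aza-dC as sensitizing agent · Dosing – one concentration, pinned · Benchmarks – positive control ellipticine, 6 µM final · Times – 3 days compound exposure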
E-selectin induc – induces E-selectin expression in human endothelial cells. 0.37% of 260,000 active. HUVEC E-selectin immunofluorescence imaging; normalized: neutral wells 0, TNF-alpha wells 100. P16581. activation, % at 7.58 µM. AID 686992;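 active = mean E-selectin-positive cell signal at least 10% of the positive control, reached in at least 60% of replicates, without over 20% cell loss; inconclusive = no rule given, readout overlaps actives, possibly toxicity-flagged; inactive = the rest, including those meeting only one limit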
Target sequence (P16581 whole entry, looked up): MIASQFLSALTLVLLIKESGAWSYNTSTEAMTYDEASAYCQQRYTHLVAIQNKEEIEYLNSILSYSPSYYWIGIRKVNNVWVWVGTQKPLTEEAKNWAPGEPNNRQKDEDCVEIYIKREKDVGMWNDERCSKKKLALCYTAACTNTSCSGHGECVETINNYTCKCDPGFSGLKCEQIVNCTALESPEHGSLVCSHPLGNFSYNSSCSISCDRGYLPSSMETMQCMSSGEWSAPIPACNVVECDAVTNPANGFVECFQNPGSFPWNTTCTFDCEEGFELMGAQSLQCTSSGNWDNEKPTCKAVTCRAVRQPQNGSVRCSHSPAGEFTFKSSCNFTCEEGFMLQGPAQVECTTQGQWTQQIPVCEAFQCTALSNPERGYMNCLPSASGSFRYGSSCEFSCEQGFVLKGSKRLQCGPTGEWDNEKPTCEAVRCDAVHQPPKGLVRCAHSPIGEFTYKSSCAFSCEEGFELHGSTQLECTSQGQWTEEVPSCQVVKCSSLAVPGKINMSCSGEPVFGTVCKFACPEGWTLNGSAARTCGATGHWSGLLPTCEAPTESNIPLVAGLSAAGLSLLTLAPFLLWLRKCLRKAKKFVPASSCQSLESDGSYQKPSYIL
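Read-out: % PE-positive cells | Test system: HUVEC | Doses: One compound dose added by pin transfer | Buffer or medium: EGM-2 over gelatin coat | Signal: Immunofluorescence imaging | Benchmarks: TNF-alpha, DMSO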
A number is an active result; i = inactive; ? = inconclusive; nt = no result shown.

SMILES	FGF22 binding	PglD DTNB	Statin myotox sup	DENV2 CPE	XiGFP reactiv	E-selectin induc
Cc1cc(-c2onc(C)c2C(=O)Oc2ccc(Cl)cc2)no1	i	nt	i	73	i	nt
Cc1ccccc1-c1ccc2c(c1)O[C@H](CN(C)C(=O)c1ccccn1)[C@H](C)CN([C@@H](C)CO)S2(=O)=O	i	i	i	i	i	i
COc1ccc(CN(C)C[C@@H]2OCCCC[C@@H](C)Oc3ccc(NS(=O)(=O)c4ccc(Cl)cc4)cc3C(=O)N([C@H](C)CO)C[C@H]2C)cc1	i	i	nt	70.4	i	nt
COc1ccc(S(=O)(=O)N(C)C[C@@H]2Oc3ncc(-c4cc5ccccc5o4)cc3C(=O)N([C@H](C)CO)C[C@@H]2C)cc1	i	i	i	i	nt	nt
C[C@H]1CCCCO[C@@H](CN(C)S(=O)(=O)c2cccs2)[C@@H](C)CN([C@@H](C)CO)C(=O)c2cc(NS(=O)(=O)c3ccccc3)ccc2O1	nt	i	nt	i	i	i
CCOc1ccc(N(CC(=O)NCc2ccco2)S(=O)(=O)c2ccc(OC)c(OC)c2)cc1	nt	i	108	nt	nt	nt
CCN(Cc1nc(-c2ccc(C)cc2)no1)C(=O)c1ccco1	i	i	i	i	i	nt
CC(C)(C)c1ccc(/C=C(\c2nc3ccccc3[nH]2)S(=O)(=O)c2ccccc2)cc1	nt	i	i	nt	nt	nt
O=C(C[C@H]1CC[C@H]2[C@@H](COC[C@H](O)CN2CC2CCCC2)O1)NCC1CC1	nt	nt	nt	i	i	i
NC1=NC(=O)/C(=C/c2cccc(F)c2)S1	i	i	i	i	i	54
CC(C)CC#Cc1cnc2c(c1)C(=O)N([C@@H](C)CO)C[C@H](C)[C@@H](CN(C)Cc1cncnc1)O2	i	i	i	i	i	i
CNC[C@@H]1OCCCC[C@H](C)Oc2ccc(NC(=O)Nc3cccc4ccccc34)cc2C(=O)N([C@@H](C)CO)C[C@H]1C	nt	nt	i	nt	nt	nt
Cc1ccc(-n2c(SCC(=O)NC3CCS(=O)(=O)C3)nc3ccccc3c2=O)c(C)c1 (stereo not given)	i	i	i	38	i	i
Cc1cccc(S(=O)(=O)N2CCCCN3[C@@H](CO)[C@@H](c4ccc(-c5cccnc5)cc4)[C@@H]3C2)c1	i	i	nt	28	i	i
O=C(Nc1cc(F)cc(F)c1)c1sc(Cl)nc1-c1ccccc1	i	i	i	68.2	i	nt
CCC(C)C(NC(=O)OC(C)(C)C)C(=O)NC(C)C(N)=O (stereo not given)	43	nt	nt	i	i	i
C[C@@H]1CN([C@@H](C)CO)C(=O)Cc2cc(NC(=O)Cc3ccccc3)ccc2O[C@H]1CN(C)C	i	i	i	nt	i	nt
CN1CCN(C2=Cc3ccccc3Sc3cc(F)ccc32)CC1	nt	i	110	nt	nt	nt
C[C@H]1CN([C@@H](C)CO)C(=O)c2cccc(NC(=O)C3CCCCC3)c2O[C@@H]1CN(C)S(=O)(=O)c1ccc(Cl)cc1	i	i	119	i	i	i
COC1OCC(O)C(OC(=O)c2ccccc2)C1OC(=O)c1ccccc1 (stereo not given)	43	i	i	i	i	i
CCCC(=O)N1CC2(C1)CN(C(=O)C1CCCC1)[C@H](CO)c1[nH]c3cc(OC)ccc3c12	nt	nt	nt	nt	i	nt
N#CC(c1ccccc1)N(CCCCl)C(=O)c1ccccc1 (stereo not given)	43	i	i	i	i	nt
C[C@H](CO)N1C[C@H](C)[C@H](CN(C)C(=O)Nc2ccccc2)Oc2ccc(N(C)C)cc2CC1=O	i	i	i	44.7	i	nt
O=C(c1ccccc1O)N1CCOCC1	43.2	i	i	i	i	i
O=C(C[C@H]1CC[C@@H]2[C@H](COC[C@@H](O)CN2Cc2nccs2)O1)NCc1ccccc1	nt	i	i	i	i	i
SMILES	FGF22 binding	PglD DTNB	Statin myotox sup	DENV2 CPE	XiGFP reactiv	E-selectin induc
Cc1ccc(NC(=O)CC2C(=O)NCCN2C(=O)c2ccc(F)cc2)cc1 (stereo not given)	i	i	nt	i	i	i
CCC(=O)N[C@@H]1CC[C@@H](CC(=O)NCc2cc(F)cc(F)c2)O[C@H]1CO	nt	i	i	i	i	i
C[C@@H]1CN([C@@H](C)CO)C(=O)Cc2cc(N(C)C)ccc2O[C@@H]1CN(C)C(=O)Nc1ccccc1	i	i	i	i	i	nt
O=C(C1CCCCC1)N1CC2(C1)[C@@H](c1ccccc1)[C@@H](CO)N2Cc1nccs1	nt	nt	nt	28	i	i
C[C@@H]1CN([C@H](C)CO)C(=O)c2cc(C#Cc3cccnc3)cnc2O[C@@H]1CN(C)C(=O)CN(C)C	i	i	i	35	i	i
CC(C)(C)OC(=O)N1CCC[C@@H]1C(=O)NCc1ccccc1	i	nt	nt	i	i	i
COCC(=O)N1CC(=O)N2[C@H](CO)[C@H](c3ccc(C#Cc4cccc(OC)c4)cc3)[C@@H]2C1	nt	nt	nt	40	i	i
CO[C@H]1CN(C)C(=O)c2cc(NC(=O)C3CCC3)ccc2OC[C@@H](C)N(Cc2ccc(F)cc2)C[C@H]1C	i	i	i	i	i	i
O=C(C1=C[C@H](c2csc3ccccc23)C[C@H](OCCCCO)O1)N1CCCCCCC1	i	i	nt	i	nt	nt
O=C(N[C@H]1CC[C@@H](CCNC(=O)C2CCOCC2)O[C@@H]1CO)c1ccccn1	i	i	i	i	i	i
COc1ccc(C(=O)CSc2ccccc2C(=O)O)cc1	44	nt	nt	i	i	nt
Clc1ccc(-c2cnc3n2CCC3)cc1	nt	i	i	nt	nt	nt
COc1ccccc1NC(=S)NCCc1ccc(S(N)(=O)=O)cc1	46	i	i	i	i	nt
CN1CCN(S(=O)(=O)c2ccc(Cl)cc2)CC1	i	i	i	?	i	i
O=C(Cc1ccccc1)N1CC(=O)N2[C@@H](CO)[C@H](c3ccc(C#Cc4ccccc4)cc3)[C@@H]2C1	nt	nt	nt	24	i	i
C[C@H]1CN([C@@H](C)CO)C(=O)c2cc(C#CC3(O)CCCC3)cnc2O[C@H]1CN(C)C(=O)CC1CC1	i	i	i	i	i	i
C[C@@H]1CN([C@@H](C)CO)C(=O)Cc2cc(NS(C)(=O)=O)ccc2O[C@@H]1CN(C)Cc1ccc(-c2ccccc2)cc1	i	i	i	i	i	i
COc1ccccc1-c1ccc([C@H]2[C@H]3CN(Cc4ccncc4)CCCCN3[C@H]2CO)cc1	i	i	i	i	i	i
CCN(Cc1ccncc1)C(=O)c1ccco1	i	i	nt	25.5	i	i
CC1CN/C(=C\C(=O)c2ccc(Cl)cc2)C(=O)N1 (stereo not given)	nt	i	88	nt	nt	nt
CC(C)C#Cc1cnc2c(c1)C(=O)N([C@H](C)CO)C[C@H](C)[C@@H](CN(C)C(=O)c1ccccn1)O2	i	i	i	i	i	i
COc1ccc2c3c([nH]c2c1)[C@H](CO)N(C(=O)NC(C)C)CC31CN(C(=O)C2CCCCC2)C1	i	nt	nt	?	i	i
Clc1ccc(CNc2ncnc3[nH]ncc23)c(Cl)c1	43	nt	i	i	i	i
Cc1cc(NC(=O)CSc2nc3ccsc3c(=O)n2Cc2ccccn2)n[nH]1	i	i	93.1	i	nt	nt
O=C(C[C@@H]1CC[C@H]2[C@@H](COC[C@H](O)CN2S(=O)(=O)c2ccc(Cl)cc2)O1)NCCN1CCCC1	i	i	i	i	i	i
Cc1cccc(C)c1-n1c(SCC(=O)Nc2ccc(C(=O)O)cc2)nnc1-c1cccc(S(=O)(=O)N(C)C)c1	43.2	nt	nt	i	i	nt
C[C@@H]1CCCCO[C@H](CN(C)C(=O)Nc2ccc(F)cc2)[C@@H](C)CN([C@H](C)CO)C(=O)c2cc(NC(=O)Nc3ccc(C(F)(F)F)cc3)ccc2O1	i	i	nt	i	i	i
